Experiments:
[1] = AUC in mouse at 0.3 mg/kg, po; type: ADME, organism-based; parameters: dose 0.3 mg/kg; details: in vivo
In short: (§1)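 Mice (n=4) given oral gavage cassette of 4 compounds, each 0.3 mg/kg, dissolved in 20% PEG400 in oleic acid rich triglycerides; plasma PK parameters calculated by one-compartment model.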

[2] = Cmax in mouse at 0.3 mg/kg, po; type: ADME, organism-based; parameters: route oral, dose 0.3 mg/kg; details: in vivo; in short: as §1
[3] = Half life in mouse at 0.3 mg/kg, po; type: ADME, organism-based; details: in vivo; in short: as §1
[4] = Tmax in mouse at 0.3 mg/kg, po; type: ADME, organism-based; details: in vivo; in short: as §1
[5] = Lipophilicity, logP of compound at 100 uM incubated for 90 mins by HPLC analysis; type: physicochemical; details: for logP: 100 µM

In the case of `CC(C)C(=O)N1CCC(NC(=O)Nc2ccc(OC(F)(F)F)c(F)c2)CC1`, the AUC [1] is reported as 10.9 µM·h, the Cmax [2] is reported as 423 nM and the half-life [3] is reported as 6.6 h. It also gave a Tmax [4] of 10 h.

`O=C(Nc1ccc(OC(F)(F)F)c(F)c1)NC1CCN(C(=O)C2CCOCC2)CC1` gave a logP at […], 100 µM [5] of 3.73, an AUC [1] of 5.56 µM·h and a Cmax [2] of 332 nM. It also gave a half-life [3] of 4.3 h and a Tmax [4] of 6.5 h.

Compound `CC[C@H](C)C(=O)N1CCC(NC(=O)Nc2ccc(OC(F)(F)F)c(Br)c2)CC1` has a logP at […], 100 µM [5] of 8.07.

With `CCC(=O)N1CCC(NC(=O)Nc2ccc(C(F)(F)F)c(F)c2)CC1` the logP at […], 100 µM [5] was 3.76.

`O=C(Nc1ccc(OC(F)(F)F)c(F)c1)NC1CCN(C(=O)N2CCOCC2)CC1` showed a logP at […], 100 µM [5] of 3.93.

`CC[C@H](C)C(=O)N1CCC(NC(=O)Nc2ccc(OC(F)(F)F)c(C(F)(F)F)c2)CC1` gave a logP [5] of 9.02.

In the case of `O=C(Nc1ccc(OC(F)(F)F)cc1)NC1CCN(C(=O)C2CCCOC2)CC1` (racemic), the AUC [1] is reported as 0.483 µM·h, the Cmax [2] is reported as 38 nM and the half-life [3] is reported as 3.1 h. The Tmax [4] was 6.5 h.

`CCOC(=O)N1CCC(NC(=O)Nc2ccc(OC(F)(F)F)c(F)c2)CC1` showed a logP at […], 100 µM [5] of 5.94.

Work on `O=C(Nc1ccc(C(F)(F)F)cc1)NC1CCN(C(=O)C2CCCOC2)CC1` (stereo not given) yielded a logP at […], 100 µM [5] of 3.41.

In the case of `O=C(Nc1ccc(C(F)(F)F)cc1)NC1CCN(C(=O)C2=COCC2)CC1`, the logP at […], 100 µM [5] is reported as 3.37.

Compound `CC[C@H](C)C(=O)N1CCC(NC(=O)Nc2ccc(C(F)(F)F)cc2)CC1` has a logP at […], 100 µM [5] of 3.84.

`O=C(Nc1ccc(C(F)(F)F)cc1)NC1CCN(C(=O)c2cc[nH]c2)CC1` gave a logP at […], 100 µM [5] of 3.26.

For `CC[C@H](C)C(=O)N1CCC(NC(=O)Nc2ccc(OC(F)(F)F)c(OC(F)(F)F)c2)CC1`, the logP [5] was 10.62.

`O=C(Nc1ccc(C(F)(F)F)c(F)c1)NC1CCN(C(=O)C2(C(F)(F)F)CC2)CC1` showed a logP at […], 100 µM [5] of 5.52.

`CC[C@H](C)C(=O)N1CCC(NC(=O)Nc2ccc(OC(F)(F)F)c(Cl)c2)CC1` gave a logP at […], 100 µM [5] of 7.7.

`O=C(Nc1ccc(OC(F)(F)F)cc1)NC1CCN(C(=O)C2CCOCC2)CC1` showed a logP at […], 100 µM [5] of 3.26, an AUC [1] of 6.37 µM·h and a Cmax [2] of 381 nM. The half-life [3] was 6.3 h and the Tmax [4] was 4.2 h.

With `O=C(Nc1ccc(C(F)(F)F)c(F)c1)NC1CCN(C(=O)C2CCOCC2)CC1` the logP at […], 100 µM [5] was 3.52.

Compound `CCC(=O)N1CCC(NC(=O)Nc2ccc(OC(F)(F)F)c(F)c2)CC1` has an AUC [1] of 13 µM·h, a Cmax [2] of 479 nM and a half-life [3] of 13 h. The Tmax [4] was 6.7 h.

`O=C(Nc1ccc(OC(F)(F)F)c(F)c1)NC1CCN(C(=O)C2(C(F)(F)F)CC2)CC1` showed a logP at […], 100 µM [5] of 5.94.

Work on `Cc1occc1C(=O)N1CCC(NC(=O)Nc2ccc(OC(F)(F)F)cc2)CC1` yielded a logP at […], 100 µM [5] of 4.3.

`CC[C@H](C)C(=O)N1CCC(NC(=O)Nc2ccc(OC(F)(F)F)c(F)c2)CC1` gave an AUC [1] of 2.17 µM·h, a Cmax [2] of 166 nM and a half-life [3] of 3.3 h. For the same compound, the Tmax [4] was 5.2 h.

Work on `O=C(Nc1ccc(OC(F)(F)F)c(F)c1)NC1CCN(C(=O)C2CCCOC2)CC1` (stereo not given) yielded an AUC [1] of 0.785 µM·h, a Cmax [2] of 112 nM and a half-life [3] of 3.2 h. The Tmax [4] was 2.1 h.

In the case of `CCOC(=O)N1CCC(NC(=O)Nc2ccc(C(F)(F)F)c(F)c2)CC1`, the logP at […], 100 µM [5] is reported as 5.46.

With `O=C(Nc1ccc(C(F)(F)F)c(F)c1)NC1CCN(C(=O)C2CC2)CC1` the logP at […], 100 µM [5] was 3.94.

With `CC[C@H](C)C(=O)N1CCC(NC(=O)Nc2ccc(C(F)(F)F)cn2)CC1` the logP [5] was 3.22.

`O=C(Nc1ccc(OC(F)(F)F)c(F)c1)NC1CCN(C(=O)C2CC2)CC1` gave a logP at […], 100 µM [5] of 4.19.

For `O=C(Nc1ccc(C(F)(F)F)c(F)c1)NC1CCN(C(=O)C2CCCOC2)CC1` (stereo not given), the logP at […], 100 µM [5] was 3.84.

Source: ChEMBL document CHEMBL4699543, “Preparation and evaluation of soluble epoxide hydrolase inhibitors with improved physical properties and potencies for treating diabetic neuropathic pain” (Bioorg Med Chem, 2020)
